SENP8 block-1 = blocks the human protease SENP8. purified SENP8, Z-RLRGG-aminoluciferin cleavage, luminescence. inhibition, % at 10 µM. hit rate 1.2% among 330,000; in the data active = inhibition above about 50%
Target sequence (Q96LD8 whole entry, looked up): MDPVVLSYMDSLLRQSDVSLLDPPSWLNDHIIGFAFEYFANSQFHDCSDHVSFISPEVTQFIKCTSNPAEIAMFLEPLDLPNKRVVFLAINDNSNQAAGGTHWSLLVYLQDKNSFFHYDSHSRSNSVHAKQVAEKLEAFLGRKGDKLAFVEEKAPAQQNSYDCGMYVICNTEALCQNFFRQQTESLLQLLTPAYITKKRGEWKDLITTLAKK
SENP8 block-2 = blocks human SENP8 cleavage of Nedd8 substrate | hit rate 0.64% among 360,000 | inhibition, % at 20 µM | recombinant SENP8, Nedd8 substrate fluorescence | AID 602440; in the data active = inhibition mostly above about 40%, no sharp cut-off; inactive = mostly below about 27%
SENP7 block = inhibitors of human SENP7 protease | inhibition, % at 5 µM | hit rate 1.5% among 330,000 | recombinant SENP7, Z-RLRGG-aminoluciferin luminescence, 40 min | AID 434973;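 active = inhibition above about 50% at the single test dose, limit read from the data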;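 also: plate controls were DMSO with enzyme for no effect and no enzyme buffer wells for full effect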
Platelet DG rel = modulates dense granule release in human platelets | hit rate 0.22% among 300,000 | human platelet-rich plasma, SFLLRN dense granule ATP release, luminescence | AID 1663 | inhibition, %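 (compounds screened at 7.5 µM in platelet-rich plasma)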;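 active = mean replicate score, as percent of positive control, at or above 50; inconclusive = mean below 50 but at least one replicate at or above 50; inactive = mean and every replicate below 50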
SENP1 inh = SENP1 (human) catalytic domain inhibition; hit rate 0.21% among 360,000; inhibition, % at 10 µM; AID 624204; recombinant SENP1 catalytic domain, CyPet-SUMO1-YPet FRET cleavage;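 active = inhibition at least 30% at 10 µM, raw YFP signal under a set limit, fluorescence ratio 0.5 to 1.5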;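 also: 0% = enzyme with DMSO and 100% = no enzyme wells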
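Controls: no-enzyme wells low, DMSO-plus-enzyme wells high control. Test system: human recombinant His6-tagged SENP1 catalytic domain enzyme. Reagent: SFCypet-SUMO1-SFYpet FRET protein substrate, 25 nM final. Doses: one dose per compound, 10 µM, 0.5% DMSO. Detection: FRET, CFP and YFP emission. Timing: 50 min reaction at room temperature.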
SENP6 block = SENP6 protease inhibition; Q9GZR1; Recombinant SENP6 catalytic domain, aminoluciferin luminescence; inhibition, % at 10 µM; hit rate 1.8% among 330,000;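 active = inhibition above about 50% at the single tested dose, limit read from the data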;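 also: plate controls were DMSO wells with enzyme for no effect and DMSO wells lacking enzyme for full effect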
Target sequence (Q9GZR1 628-1112 limits assumed): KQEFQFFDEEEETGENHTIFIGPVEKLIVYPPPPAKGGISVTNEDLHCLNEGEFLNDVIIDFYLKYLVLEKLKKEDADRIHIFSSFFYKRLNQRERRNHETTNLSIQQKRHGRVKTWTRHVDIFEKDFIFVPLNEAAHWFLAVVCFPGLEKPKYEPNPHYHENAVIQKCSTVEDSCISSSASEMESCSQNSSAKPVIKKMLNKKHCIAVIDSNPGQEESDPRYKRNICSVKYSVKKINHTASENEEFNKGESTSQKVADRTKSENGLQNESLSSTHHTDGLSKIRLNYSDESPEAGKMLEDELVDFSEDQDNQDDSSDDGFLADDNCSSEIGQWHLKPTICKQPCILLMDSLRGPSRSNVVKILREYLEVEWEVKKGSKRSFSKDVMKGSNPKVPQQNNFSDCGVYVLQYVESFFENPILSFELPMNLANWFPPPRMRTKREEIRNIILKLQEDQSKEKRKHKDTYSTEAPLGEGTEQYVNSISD
SENP8 conf-1 = confirmation of human SENP8 protease inhibitors. shares compounds with SENP7 block. Recombinant SENP8, Z-RLRGG-aminoluciferin luminescence, 60 min. inhibition, % at 12.5 µM. hit rate 40% among 6,200. AID 488912;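 active = mean inhibition across replicates above about 50%, limit read from the data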
SENP6 conf = human SENP6 inhibition, confirmed; recombinant SENP6, Z-RLRGG-aminoluciferin luminescence; hit rate 58% among 6,200; shares compounds with SENP7 block; AID 488915; inhibition, % at 12.5 µM
SENP7 conf = human SENP7 inhibition, confirmed | hit rate 69% among 6,200 | shares compounds with SENP7 block | recombinant SENP7, Z-RLRGG-aminoluciferin luminescence, 40 min | AID 488917 | inhibition, % at 12.5 µM
Casp3 select = caspase-3 inhibition (SENP selectivity assay) | hit rate 60% among 6,200 | shares compounds with SENP7 block | purified caspase-3, Z-DEVD-aminoluciferin luminescence, 60 min | inhibition, % at 12.5 µM;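 active = mean inhibition above about 50%, limit read from the data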;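 also: plate controls were enzyme with DMSO for no effect and wells without caspase-3 for full effect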
SENP luc ctr = luminescence interference (SENP counter-screen); shares compounds with SENP7 block; Pre-incubated SENP8/Z-RLRGG-aminoluciferin, luciferase luminescence interference; inhibition, % at 12.5 µM; hit rate 39% among 6,200;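 active = mean inhibition above about 50% when retested at one dose, limit read from the data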;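 also: plate controls were DMSO wells with completed reaction for no effect and substrate without enzyme for full effect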
SENP8 conf-2 = SENP8 (human) inhibition, single concentration confirmation | shares compounds with SENP8 block-2 | AID 624319 | hit rate 15% among 1,400 | inhibition, % at 25 µM | purified SENP8, Nedd8-AMC/pro-Nedd8 cleavage fluorescence, 30 min; in the data active = inhibition mostly above about 39%, no sharp cut-off; inactive = mostly below about 34%
SENP1 inh conf = confirmation of human SENP1 SUMO protease inhibitors; shares compounds with SENP1 inh; recombinant SENP1, CyPet-SUMO1-YPet FRET cleavage; inhibition, % at 10 µM; hit rate 34% among 520; in the data active = inhibition mostly above about 35%, no sharp cut-off; inactive = mostly below about 32%;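 also: 0% = enzyme with DMSO and 100% = no enzyme control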
SENP1 kinetic = confirmation of human SENP1 SUMO protease inhibitors, kinetic; shares compounds with SENP1 inh; inhibition, % at 10 µM; hit rate 26% among 520; recombinant SENP1, CyPet-SUMO1-YPet FRET kinetic cleavage; in the data active = inhibition mostly above about 32%, no sharp cut-off; inactive = mostly below about 29%;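 also: 0% = DMSO with enzyme and 100% = no enzyme substrate only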
* marks the source's active call; other numbers are inactive results; ? = inconclusive; · = not tested or not shown. Rows were chosen to be rich in hits. Some 2.6% of all compounds tested hit in one or more screens of this group.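 The calls were made as follows, unless noted: active = mean inhibition above about 50% in the one-dose retest (limit read from the data); inactive = the rest.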

SMILES	SENP8 block-1	SENP8 block-2	SENP7 block	Platelet DG rel	SENP1 inh	SENP6 block	SENP8 conf-2	others
Brc1ccccc1/C=N/Nc1ccccn1	34.9	3.2	86.4*	9.4	44.4*	-26.7	·	SENP8 conf-1=-6.3;SENP6 conf=3.1;SENP7 conf=9.6;Casp3 select=9.9;SENP luc ctr=-3.3;SENP1 inh conf=-3.5;SENP1 kinetic=-1.5
CC1=NN(c2ccccc2)C(=O)C1C=Nc1ccc(N(C)C)cc1 (stereo not given)	-8.5	16.6*	-6.7	-6.2	-39.6	-4.3	13.8
CC1(Oc2ccc(F)cc2)CCN(Cc2ccccc2OC(F)F)C1 (stereo not given)	·	14.8	·	·	-1.0	·	·
OCCNC(=S)Nc1ccc2nsnc2c1	60.6*	-11.7	31.8	-16.3	36.0*	81.9*	·	SENP8 conf-1=10.8;SENP6 conf=23.0;SENP7 conf=18.3;Casp3 select=8.8;SENP luc ctr=3.8;SENP1 inh conf=13.4;SENP1 kinetic=17.4
COc1ccc2ccc(C(C)(C(C)=O)C(=O)OC(C)C)cc2c1 (stereo not given)	-9.2	6.7	-9.4	·	-0.3	4.0	·
O=C1COc2ccc(C(=O)COC(=O)c3ccc(F)cc3Cl)cc2N1	-6.1	4.6	-2.3	·	2.7	9.0	·
O=C(Nc1c(-c2ccccc2)[nH][nH]c1=O)c1cccc(C(F)(F)F)c1	·	49.3*	·	·	3.2	·	13.1
CCc1nc2ccc(C(=O)Nc3cc(-c4ccccc4)ccc3OC)cn2c1N(C=O)CCC(C)C	·	-13.6	·	·	-0.5	·	·
CCC(C)[C@H](NC(=O)Nc1cccc(Cl)c1)C(=O)O (stereo not given in full)	-6.4	47.5*	-0.5	3.0	2.5	-25.1	16.0
CN1C(=O)/C(=C\c2ccc(OC(=O)c3ccco3)cc2)SC1=S	40.6	13.0	71.7*	5.0	44.2*	73.9*	·	SENP8 conf-1=27.2;SENP6 conf=25.3;SENP7 conf=4.4;Casp3 select=42.8;SENP luc ctr=35.1;SENP1 inh conf=10.9;SENP1 kinetic=5.9
Cc1ccc(C)c(NC(=O)CSc2nnc(NC(=O)C3CC3)s2)c1	-1.8	-0.1	-10.5	-16.9	2.2	3.1	·
N#Cc1ccc(OC(=O)C2CCN(C3=NS(=O)(=O)c4ccccc43)CC2)cc1	1.3	18.5	-9.1	·	1.4	-6.9	·
O=C1c2cc([N+](=O)[O-])cc3cc([N+](=O)[O-])cc(c23)C(=O)N1c1ccccn1	·	42.9*	·	4.6	2.3	·	35.3
CC(NC(=O)c1ccco1)c1ccc(-n2ccnc2)cc1 (stereo not given)	-11.8	30.8	10.0	-1.9	1.0	-15.3	·
CCOC(=O)c1ccc(Nc2cc(C)nc(-c3ccccc3)n2)cc1	-13.4	-172.1	1.7	13.8	-0.4	-5.5	·
O=C(/C=C/CCc1ccc2c(c1)OCO2)N1CCCCC1	2.8	57.1*	7.6	·	2.2	-8.2	-0.1
CN1C(=O)/C(=C/c2ccc(OC(=O)c3ccco3)cc2)SC1=S	75.0*	20.1	79.1*	24.1	46.0*	72.5*	·	SENP8 conf-1=28.1;SENP6 conf=21.4;SENP7 conf=19.0;Casp3 select=47.3;SENP luc ctr=45.2;SENP1 inh conf=22.9;SENP1 kinetic=12.2
O=C(Cn1cnc2ccccc2c1=O)NCc1cccs1	2.9	9.8	11.4	-8.7	-1.3	9.6	·
Cc1ccc(C)c(C(Nc2ccccc2)c2ccc3ccc(C)nc3c2O)c1 (stereo not given)	·	-12.8	·	·	4.9	·	·
CN(CC(=O)Nc1c(Cl)cccc1Cl)C(=O)CCC(=O)c1ccccc1	9.2	5.6	-6.5	·	-0.2	-2.3	·
Cc1ccc(S(=O)(=O)N2CCOCC2)cc1C(=O)OC(C)C(=O)c1ccccc1 (stereo not given)	1.1	11.7	-7.2	-2.7	3.2	-11.7	·
COc1ccc(CNC(=O)[C@@H](NC(=O)C2CCN(C(=O)[C@@H](N)CC(C)C)CC2)C(C)C)cc1	-6.0	51.6*	13.3	9.4	0.7	-10.1	8.6
COc1ccc(/C=N/Nc2nnc(C)n2N)cc1OC(C)=O	2.9	26.0	-0.8	-0.5	3.5	11.0	·
Cc1cc2cc(C#N)c(SCC(=O)Nc3nonc3C)nc2cc1C	-4.7	-36.5	-2.6	0.5	64.8*	99.2*	·	SENP8 conf-1=-25.7;SENP6 conf=-19.8;SENP7 conf=-10.2;Casp3 select=-10.1;SENP luc ctr=-5.4;SENP1 inh conf=16.1;SENP1 kinetic=17.0
COc1cccc2c1C(=O)CC1C2CCC2CC(=O)CCC21C (stereo not given)	1.9	14.2	-5.9	8.2	1.1	6.3	·
SMILES	SENP8 block-1	SENP8 block-2	SENP7 block	Platelet DG rel	SENP1 inh	SENP6 block	SENP8 conf-2	others
Cc1cc(C)n(-c2ccc(C(=O)OCC(=O)Nc3ccc(S(=O)(=O)N4CCCCC4)cc3)cc2)n1	-10.7	47.7*	-2.3	4.0	1.1	-11.0	16.6
Cc1ccc([C@H]2N[C@]3(CCCN(Cc4cccn4C)C3=O)[C@H]3C(=O)N(C)C(=O)[C@@H]23)cc1	·	0.8	·	·	-0.2	·	·
O=C(CC(O)CCc1ccccc1)c1ccc(O)cc1 (stereo not given)	-13.7	35.2	-8.1	·	-0.3	-12.7	·
Cc1nn(-c2ccccc2)c(Cl)c1/C=N/Nc1nc2ccccc2n1C	54.5*	4.7	64.7*	2.2	32.8*	43.0	·	SENP8 conf-1=-7.7;SENP6 conf=49.2;SENP7 conf=92.9*;Casp3 select=67.8*;SENP luc ctr=35.8;SENP1 inh conf=5.5;SENP1 kinetic=2.3
O=C(N/N=C/c1ccc(N2CCOCC2)cc1)c1cccs1	63.5*	-375.8	75.8*	29.2	31.9*	74.5*	·	SENP8 conf-1=67.4*;SENP6 conf=68.6*;SENP7 conf=92.2*;Casp3 select=89.8*;SENP luc ctr=70.3*;SENP1 inh conf=14.7;SENP1 kinetic=12.9
CCN(c1ccc(C(=O)CN2C(=O)NC3(CCOc4ccccc43)C2=O)cc1)S(C)(=O)=O (stereo not given)	-9.9	-6.6	-7.6	·	-7.8	-4.2	·
O=C(Nc1c(-c2ccc(Cl)cc2)[nH][nH]c1=O)c1ccc(Br)cc1	·	43.3*	·	·	0.1	·	24.5
Cc1ccc(S(=O)(=O)N(CC(=O)Nc2ccc(Cl)c([N+](=O)[O-])c2)C2CCCCC2)cc1	1.5	45.0*	10.5	7.3	-8.0	-0.2	18.2
O=C1c2cccc(O)c2C(=O)c2c(O)cccc21	0.7	·	11.6	7.0	·	7.5	·
